ChEMBL document CHEMBL3045677, “Sulfonamide-1,2,4-thiadiazole derivatives as antifungal and antibacterial agents: synthesis, biological evaluation, lipophilicity, and conformational studies” (2010)
≈ marks a conversion by molar mass, not a printed value.

Assays:
Listeria monocytogenes [1] = test: Antibacterial activity against Listeria monocytogenes NCTC 7973 at […] degC measured after 24 hr by microdilution method; format: functional; conditions: NCTC 7973, 24 h
In short: (§1)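 Bacteria suspended in sterile saline at 1.0×10⁵ CFU/ml and added at 1.0×10⁴ CFU per well to LB broth with compound (1 mg/ml) in 96-well plates. Incubated 24 h at […] °C. MIC was the lowest concentration without visible growth under a binocular microscope. OD 655 nm was read against a blank and a positive control.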

Bacillus cereus [2] = test: Antibacterial activity against clinical isolate Bacillus cereus at […] degC measured after 24 hr by microdilution method; format: functional; in short: as §1
Salmonella typhimurium [3] = test: Antibacterial activity against Salmonella enterica subsp. enterica serovar Typhimurium ATCC 13311 at […] degC measured after 24 hr by microdilution method; format: functional; conditions: ATCC 13311, 24 h; in short: as §1
Trichoderma viride = test: Antifungal activity against Hypocrea rufa IAM 5061 at 28 degC measured after 72 hr by microdilution method; format: functional; conditions: IAM 5061, 72 h
In short: (§2)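 Fungi were kept on malt agar at 4 °C. Spores were washed off with sterile 0.85% saline containing 0.1% Tween 80 and adjusted to about 1.0×10⁵ per well. Compounds were dissolved in DMSO (1 mg/ml stock) and serially diluted in malt broth with inoculum in 96-well plates, 72 h at 28 °C, for MIC. MFC came from subculture into fresh broth for a further 72 h at 28 °C.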

Salmonella typhimurium [4] = test: Antibacterial activity against Salmonella enterica subsp. enterica serovar TyphimuriumATCC 13311 at […] degC measured after 72 hr by microdilution method; format: functional, Salmonella enterica subsp. enterica serovar Typhimurium; conditions: ATCC 13311, 72 h
In short: (§3)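 Bactericidal endpoint: after the 24 h broth microdilution (1.0×10⁴ CFU per well, LB broth, […] °C), wells were serially subcultured into plates of fresh broth and incubated a further 72 h. MBC was the lowest concentration with no visible growth, taken as 99.5% killing of the original inoculum.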

Penicillium ochrochloron = test: Antifungal activity against Penicillium ochrochloron ATCC 9112 at 28 degC measured after 72 hr by microdilution method; format: functional; conditions: ATCC 9112, 72 h; in short: as §2
Escherichia coli [5] = test: Antibacterial activity against Escherichia coli ATCC 35210 at […] degC measured after 24 hr by microdilution method; format: functional; conditions: ATCC 35210, 24 h; in short: as §1
Aspergillus flavus = test: Antifungal activity against Aspergillus flavus ATCC 9643 at 28 degC measured after 72 hr by microdilution method; format: functional; conditions: ATCC 9643, 72 h; in short: as §2
Staphylococcus aureus [6] = test: Antibacterial activity against Staphylococcus aureus ATCC 6538 at […] degC measured after 24 hr by microdilution method; format: functional; conditions: ATCC 6538, 24 h; in short: as §1
Aspergillus versicolor = test: Antifungal activity against Aspergillus versicolor ATCC 11730 at 28 degC measured after 72 hr by microdilution method; format: functional; conditions: ATCC 11730, 72 h; in short: as §2
Staphylococcus aureus [7] = test: Antibacterial activity against Staphylococcus aureus ATCC 6538 at […] degC measured after 72 hr by microdilution method; format: functional; conditions: ATCC 6538, 72 h; in short: as §3
Listeria monocytogenes [8] = test: Antibacterial activity against Listeria monocytogenes NCTC 7973 at […] degC measured after 72 hr by microdilution method; format: functional; conditions: NCTC 7973, 72 h; in short: as §3
Aspergillus fumigatus = test: Antifungal activity against plant isolate Aspergillus fumigatus at 28 degC measured after 72 hr by microdilution method; format: functional; in short: as §2
Fulvia fulva = test: Antifungal activity against Passalora fulva TK5318 at 28 degC measured after 72 hr by microdilution method; format: functional; conditions: TK5318, 72 h; in short: as §2
Micrococcus flavus [9] = test: Antibacterial activity against Micrococcus flavus ATCC 10240 at […] degC measured after 24 hr by microdilution method; format: functional; conditions: ATCC 10240, 24 h; in short: as §1
Pseudomonas aeruginosa [10] = test: Antibacterial activity against Pseudomonas aeruginosa ATCC 27853 at […] degC measured after 24 hr by microdilution method; format: functional; conditions: ATCC 27853, 24 h; in short: as §1
Micrococcus flavus [11] = test: Antibacterial activity against Micrococcus flavus ATCC 10240 at […] degC measured after 72 hr by microdilution method; format: functional; conditions: ATCC 10240, 72 h; in short: as §3
Bacillus cereus [12] = test: Antibacterial activity against clinical isolate Bacillus cereus at […] degC measured after 72 hr by microdilution method; format: functional; in short: as §3
Pseudomonas aeruginosa [13] = test: Antibacterial activity against Pseudomonas aeruginosa ATCC 27853 at […] degC measured after 72 hr by microdilution method; format: functional; conditions: ATCC 27853, 72 h; in short: as §3
Talaromyces funiculosus = test: Antifungal activity against Talaromyces funiculosus ATCC 36839 at 28 degC measured after 72 hr by microdilution method; format: functional; conditions: ATCC 36839, 72 h; in short: as §2
Proteus mirabilis [14] = test: Antibacterial activity against Proteus mirabilis at […] degC measured after 24 hr by microdilution method; format: functional; in short: as §1
Proteus mirabilis [15] = test: Antibacterial activity against Proteus mirabilis at […] degC measured after 72 hr by microdilution method; format: functional; in short: as §3
Escherichia coli [16] = test: Antibacterial activity against Escherichia coli ATCC 35210 at […] degC measured after 72 hr by microdilution method; format: functional; conditions: ATCC 35210, 72 h; in short: as §3
Aspergillus niger = test: Antifungal activity against Aspergillus niger ATCC 6275 at 28 degC measured after 72 hr by microdilution method; format: functional; conditions: ATCC 6275, 72 h; in short: as §2

Structure (SMILES) | MIC (Listeria monocytogenes [1]) [µM] | MIC (Bacillus cereus [2]) [µM] | MIC (Salmonella typhimurium [3]) [µM] | MIC (Escherichia coli [5]) [µM] | MIC (Staphylococcus aureus [6]) [µM] | MFC (Trichoderma viride) [µM] | MIC (Trichoderma viride) [µM] | MBC (Salmonella typhimurium [4]) [µM] | MFC (Penicillium ochrochloron) [µM] | MIC (Penicillium ochrochloron) [µM] | MFC (Aspergillus flavus) [µM] | MIC (Aspergillus flavus) [µM] | MFC (Aspergillus versicolor) [µM] | MIC (Aspergillus versicolor) [µM] | MBC (Staphylococcus aureus [7]) [µM] | MBC (Listeria monocytogenes [8]) [µM] | MFC (Aspergillus fumigatus) [µM] | MIC (Aspergillus fumigatus) [µM] | MFC (Fulvia fulva) [µM] | MIC (Fulvia fulva) [µM] | further results
COc1cc(Cc2nnc(Nc3ccc(C(F)(F)F)cc3)s2)c(S(=O)(=O)N2CCN(C)CC2)cc1OC | 17.9 (≈ 9.98 µg/mL) | 17.9 (≈ 9.98 µg/mL) | 17.9 (≈ 9.98 µg/mL) | 17.9 (≈ 9.98 µg/mL) | 17.9 (≈ 9.98 µg/mL) | 17.9 (≈ 9.98 µg/mL) | 8.9 (≈ 4.96 µg/mL) | 35.8 (≈ 20 µg/mL) | 35.8 (≈ 20 µg/mL) | 17.9 (≈ 9.98 µg/mL) | 35.8 (≈ 20 µg/mL) | 17.9 (≈ 9.98 µg/mL) | 35.8 (≈ 20 µg/mL) | 17.9 (≈ 9.98 µg/mL) | 35.8 (≈ 20 µg/mL) | 35.8 (≈ 20 µg/mL) | 17.9 (≈ 9.98 µg/mL) | 8.9 (≈ 4.96 µg/mL) | 17.9 (≈ 9.98 µg/mL) | 8.9 (≈ 4.96 µg/mL) | MIC (Micrococcus flavus [9]): 17.9 µM (≈ 9.98 µg/mL); MIC (Pseudomonas aeruginosa [10]): 17.9 µM (≈ 9.98 µg/mL); MBC (Micrococcus flavus [11]): 35.8 µM (≈ 20 µg/mL); MBC (Bacillus cereus [12]): 17.9 µM (≈ 9.98 µg/mL); MBC (Pseudomonas aeruginosa [13]): 35.8 µM (≈ 20 µg/mL); MFC (Talaromyces funiculosus): 17.9 µM (≈ 9.98 µg/mL); MIC (Talaromyces funiculosus): 8.9 µM (≈ 4.96 µg/mL); MIC (Proteus mirabilis [14]): 17.9 µM (≈ 9.98 µg/mL); MBC (Proteus mirabilis [15]): 35.8 µM (≈ 20 µg/mL); MBC (Escherichia coli [16]): 17.9 µM (≈ 9.98 µg/mL); MFC (Aspergillus niger): 35.8 µM (≈ 20 µg/mL); MIC (Aspergillus niger): 17.9 µM (≈ 9.98 µg/mL)
c1ccc(-c2ccc(C(c3ccccc3)n3ccnc3)cc2)cc1 (stereo unspecified) [BIFONAZOLE] |  |  |  |  |  | 800 (≈ 248 µg/mL) | 640 (≈ 199 µg/mL) |  | 640 (≈ 199 µg/mL) | 480 (≈ 149 µg/mL) | 640 (≈ 199 µg/mL) | 480 (≈ 149 µg/mL) | 640 (≈ 199 µg/mL) | 320 (≈ 99.3 µg/mL) |  |  | 640 (≈ 199 µg/mL) | 480 (≈ 149 µg/mL) | 640 (≈ 199 µg/mL) | 320 (≈ 99.3 µg/mL) | MFC (Talaromyces funiculosus): 800 µM (≈ 248 µg/mL); MIC (Talaromyces funiculosus): 640 µM (≈ 199 µg/mL); MFC (Aspergillus niger): 640 µM (≈ 199 µg/mL); MIC (Aspergillus niger): 480 µM (≈ 149 µg/mL)
CC(=O)N1CCN(c2ccc(OCC3COC(Cn4ccnc4)(c4ccc(Cl)cc4Cl)O3)cc2)CC1 (stereo unspecified) [KETOCONAZOLE] |  |  |  |  |  | 5700 (≈ 3030 µg/mL) | 4750 (≈ 2520 µg/mL) |  | 3800 (≈ 2020 µg/mL) | 3800 (≈ 2020 µg/mL) | 3800 (≈ 2020 µg/mL) | 2850 (≈ 1510 µg/mL) | 950 (≈ 505 µg/mL) | 380 (≈ 202 µg/mL) |  |  | 950 (≈ 505 µg/mL) | 380 (≈ 202 µg/mL) | 950 (≈ 505 µg/mL) | 380 (≈ 202 µg/mL) | MFC (Talaromyces funiculosus): 950 µM (≈ 505 µg/mL); MIC (Talaromyces funiculosus): 380 µM (≈ 202 µg/mL); MFC (Aspergillus niger): 950 µM (≈ 505 µg/mL); MIC (Aspergillus niger): 380 µM (≈ 202 µg/mL)

Further lines, with some results ahead:

MIC (Listeria monocytogenes [1]) [µM] | MIC (Bacillus cereus [2]) [µM] | MIC (Salmonella typhimurium [3]) [µM] | MIC (Escherichia coli [5]) [µM] | MIC (Staphylococcus aureus [6]) [µM] | Structure (SMILES) | MFC (Trichoderma viride) [µM] | MIC (Trichoderma viride) [µM] | MBC (Salmonella typhimurium [4]) [µM] | MFC (Penicillium ochrochloron) [µM] | MIC (Penicillium ochrochloron) [µM] | MFC (Aspergillus flavus) [µM] | MIC (Aspergillus flavus) [µM] | MFC (Aspergillus versicolor) [µM] | MIC (Aspergillus versicolor) [µM] | MBC (Staphylococcus aureus [7]) [µM] | MBC (Listeria monocytogenes [8]) [µM] | MFC (Aspergillus fumigatus) [µM] | MIC (Aspergillus fumigatus) [µM] | MFC (Fulvia fulva) [µM] | MIC (Fulvia fulva) [µM] | further results
372 (≈ 130 µg/mL) | 248 (≈ 86.7 µg/mL) | 248 (≈ 86.7 µg/mL) | 372 (≈ 130 µg/mL) | 248 (≈ 86.7 µg/mL) | CC1(C)S[C@@H]2[C@H](NC(=O)[C@H](N)c3ccccc3)C(=O)N2[C@H]1C(=O)O [AMPICILLIN] |  |  | 492 (≈ 172 µg/mL) |  |  |  |  |  |  | 372 (≈ 130 µg/mL) | 744 (≈ 260 µg/mL) |  |  |  |  | MIC (Micrococcus flavus [9]): 248 µM (≈ 86.7 µg/mL); MIC (Pseudomonas aeruginosa [10]): 744 µM (≈ 260 µg/mL); MBC (Micrococcus flavus [11]): 372 µM (≈ 130 µg/mL); MBC (Bacillus cereus [12]): 372 µM (≈ 130 µg/mL); MBC (Pseudomonas aeruginosa [13]): 1240 µM (≈ 433 µg/mL); MIC (Proteus mirabilis [14]): 372 µM (≈ 130 µg/mL); MBC (Proteus mirabilis [15]): 492 µM (≈ 172 µg/mL); MBC (Escherichia coli [16]): 492 µM (≈ 172 µg/mL)
258 (≈ 150 µg/mL) | 43 (≈ 25 µg/mL) | 172 (≈ 100 µg/mL) | 172 (≈ 100 µg/mL) | 172 (≈ 100 µg/mL) | CN[C@@H]1[C@H](O[C@H]2[C@H](O[C@H]3[C@H](O)[C@@H](O)[C@H](N=C(N)N)[C@@H](O)[C@@H]3N=C(N)N)O[C@@H](C)[C@]2(O)C=O)O[C@@H](CO)[C@H](O)[C@H]1O [STREPTOMYCIN] |  |  | 344 (≈ 200 µg/mL) |  |  |  |  |  |  | 344 (≈ 200 µg/mL) | 516 (≈ 300 µg/mL) |  |  |  |  | MIC (Micrococcus flavus [9]): 86 µM (≈ 50 µg/mL); MIC (Pseudomonas aeruginosa [10]): 172 µM (≈ 100 µg/mL); MBC (Micrococcus flavus [11]): 172 µM (≈ 100 µg/mL); MBC (Bacillus cereus [12]): 86 µM (≈ 50 µg/mL); MBC (Pseudomonas aeruginosa [13]): 344 µM (≈ 200 µg/mL); MIC (Proteus mirabilis [14]): 172 µM (≈ 100 µg/mL); MBC (Proteus mirabilis [15]): 344 µM (≈ 200 µg/mL); MBC (Escherichia coli [16]): 344 µM (≈ 200 µg/mL)
